# OX1R antag-1 = blocks the human orexin 1 receptor; O43613; hit rate 0.43% among 330,000; CHO/OX1R cells, Fluo-8 calcium fluorescence, orexin A; inhibition, % at 5 µM; AID 434989;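 active = inhibition above its plate's threshold, mean inhibition of all tested compounds on the plate plus 3 SD, cut at about 37% in these data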;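 note: 0% = orexin A challenge wells and 100% = SB-334867-A antagonist wells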
# TAAR1 agonist = agonists of human TAAR1. Q96RJ0. CHO RD-HGA16 TAAR1, Fluo-8 calcium fluorescence; vehicle wells 0%, saturating PEA agonist 100%. activation, % at 3 µM. hit rate 0.99% among 360,000. AID 624467;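 active = activation above the mean activation of all test compounds in the run plus 3 SD, cut at about 38% in these data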
#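 Signal – calcium-sensitive Fluo-8 signal, excitation 470-495, emission 515-575 nm · System – RD-HGA16 (CHO) cells co-expressing Gα16 and hTAAR1 · Incubation – 17-24 h seeding, 75 min 37 °C dye, 30 min RT · Compound dosing – 3 µM single concentration · Repeats – no replicates (n 1)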
# NTR1 agonist = agonists of human neurotensin receptor NTR1; P30989; NTR1-U2OS beta-arrestin-GFP spot imaging, agonist mode; activation, % at 20 µM; hit rate 0.17% among 330,000;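 active = activation at or above 40% of the spot to cytoplasm intensity ratio, with at least 20 cells analyzed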;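 note: 0% = DMSO without peptide and 100% = 100 nM NTR1 peptide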
# Target sequence (P30989 whole entry, looked up): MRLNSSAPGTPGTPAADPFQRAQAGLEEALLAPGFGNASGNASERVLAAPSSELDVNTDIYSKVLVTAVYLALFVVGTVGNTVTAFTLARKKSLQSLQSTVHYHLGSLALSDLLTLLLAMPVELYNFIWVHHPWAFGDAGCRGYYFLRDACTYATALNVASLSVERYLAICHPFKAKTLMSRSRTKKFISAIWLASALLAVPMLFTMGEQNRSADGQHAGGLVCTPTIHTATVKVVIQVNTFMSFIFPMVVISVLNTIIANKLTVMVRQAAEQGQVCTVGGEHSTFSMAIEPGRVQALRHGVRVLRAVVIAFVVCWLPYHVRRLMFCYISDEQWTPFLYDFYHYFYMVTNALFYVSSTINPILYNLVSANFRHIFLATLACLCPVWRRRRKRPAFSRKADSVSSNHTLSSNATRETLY
# CHO parental Ca = counter-screen: ATP calcium response change in parental CHO cells. hit rate 0.63% among 330,000. inhibition, % at 5.6 µM. AID 463079. parental CHO-K1, ATP-induced calcium, Fluo-8 fluorescence;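 active = inhibition above that plate's mean sample inhibition plus 3 SD, cut at about 26% in these data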;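 note: 0% = ATP-challenged DMSO wells and 100% = DMSO wells without ATP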
#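 material = parental CHO cells | also added = ATP as calcium-mobilizing challenge | dosing = single point at 5.6 µM | detection = intracellular calcium via Fluo-8 no-wash fluorescent dye | read-out = % inhibition | benchmarks = low control ATP plus DMSO, high control DMSO only | repeats = one well per compound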
# OX1R antag-2 = antagonists of human orexin 1 receptor (OX1R). OX1R-expressing cells, FRET antagonist read-out. O43613. hit rate 1.8% among 330,000. inhibition, % at 6.6 µM; in the data active = inhibition mostly above about 38%, no sharp cut-off; inactive = mostly below about 40%;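 note: 0% = agonist challenge alone and 100% = reference antagonist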
# TAAR1 antagonist = antagonists of human TAAR1; Q96RJ0; CHO RD-HGA16 TAAR1, Fluo-8 calcium fluorescence, antagonist; inhibition, % at 3 µM; hit rate 1.5% among 360,000;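 active = inhibition above a per-plate cutoff, the mean inhibition of test compounds on that plate plus 3 SD, cut at about 49% in these data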;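 note: 0% = DMSO plus EC80 beta-PEA response and 100% = DMSO alone without agonist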
#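 Test system – hTAAR1-expressing CHO RD-HGA16 cells, Gα16-coupled · Reagent – β-PEA at EC80 concentration, post-compound challenge · Compound dosing – 3 µM, single point · Timing – 140 s kinetic read after compound, 140 s after agonist · Detection – Fluo-8 intracellular calcium dye fluorescence, real-time kinetic reads · Control set – DMSO and EC80 PEA controls · Repeats – n of 1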
# Active calls of the source: *; . = no result shown. Rows were chosen to be rich in hits. Some 4% of all compounds tested hit in one or more screens of this group.
SMILES,OX1R antag-1,TAAR1 agonist,NTR1 agonist,CHO parental Ca,OX1R antag-2,TAAR1 antagonist
CCOc1ccccc1N1CCN(c2nc(N)c(C#N)c(CC#N)c2C#N)CC1,5,19,4,7,12,50*
Cc1ccc(C(=O)c2ccccc2C(=O)OCC(=O)Nc2ccc(SC(F)F)cc2)cc1,18,3,1,12,28,15
N#Cc1ccc(S(=O)(=O)N2CCCc3nc(-c4ccc(Br)cc4)ccc32)cc1,.,2,.,.,.,-6
c1ccc(Nc2nc(-c3ccccn3)cs2)cc1,-15,6,1,-24,77*,-3
COc1ccc(/C=C2\Sc3ccc(C(=O)N4CCN(Cc5ccccc5)CC4)cc3N(C)C2=O)cc1OC,3,4,8,-1,17,59*
C=CCNC(=S)N(C)[C@H]1C[C@H]2c3[nH]c4c(-c5ccccc5)cccc4c3CCN2C(=O)[C@H]1[C@H](C)O,.,15,.,.,.,38
Cc1ccccc1-c1ncc(CN2CCC(CO)(CCCc3ccccc3)CC2)cn1,-24,6,-1,-8,16,2
N#Cc1ccc(OCC(=O)NCC2COc3ccccc3O2)cc1 (stereo not given),-5,2,-2,-7,6,8
O=C(Nc1ccc2oc(-c3ccccc3)nc2c1)c1ccncc1,-9,10,5,-2,18,1
CCOc1ccc2oc(C(=O)NNC(=O)c3ccccc3O)c(C)c2c1,-29,15,1,-4,4,18
CC(=O)Nc1cc(C(=O)OCC(=O)c2ccc(Cl)cc2Cl)ccc1C,-20,13,2,-10,0,10
N#CC(/C(=N/S(=O)(=O)c1cccs1)c1ccccc1)c1nc2ccccc2[nH]1 (stereo not given),-18,15,2,-12,43*,30
Cc1ccc2nsnc2c1S(=O)(=O)N1CCN(C(=O)C2CCCO2)CC1 (stereo not given),-12,4,-1,-19,69*,-3
Cc1ccc2nc3n(c(=O)c2c1)-c1ccccc1C(=O)NC3CC(C)C (stereo not given),.,2,.,.,.,-26
Cc1ccn2cc(-c3cccc(NC(=O)C(C)C)c3)nc2c1,-11,0,0,-6,20,-6
Cc1ccccc1C(=O)N1CCN(c2ccc(NC(=O)CSc3ccc(Cl)cc3)cc2)CC1,13,14,1,31*,23,53*
COc1ccc(-c2cnnc(N/N=C/c3ccc(O)c(O)c3)n2)cc1,-8,1,1,0,75*,12
NC(=O)NOCc1ccc(Cl)cc1Cl,8,0,1,-11,8,-18
Cc1ccc(CNC(=O)C2CC(c3ccc(C(F)(F)F)cc3)=NO2)o1 (stereo not given),1,2,-4,62*,28,5
COC(=O)[C@]12CCCCC=C1N(Cc1ccc3c(c1)OCO3)C(=O)[C@H](CC(=O)NCc1ccc(OC)c(OC)c1)C2,.,14,.,.,.,59*
NC(Cc1ccccc1)c1csc(Nc2ccc(C(=O)NCCCO)cn2)n1 (stereo not given),.,7,.,.,.,-14
CCc1ccc(NC(=O)CCC(=O)c2ccc(C)cc2)cc1,-2,-3,0,31*,-12,-25
O=C(NCc1ccc(F)cc1)C(=O)NCC1CCCN1S(=O)(=O)c1ccccc1 (stereo not given),-37,-1,2,-19,18,-6
CCc1cc2c(nc1CC)CCCN2CCOC,.,1,.,.,.,-1
O=C(CSc1n[nH]c(-c2ccccc2Cl)n1)NC1CCCCC1,-15,-4,1,-15,8,3
SMILES,OX1R antag-1,TAAR1 agonist,NTR1 agonist,CHO parental Ca,OX1R antag-2,TAAR1 antagonist
O=C(Oc1cccc(C(=S)N2CCOCC2)c1)c1cc([N+](=O)[O-])cc([N+](=O)[O-])c1,-14,-1,0,-8,68*,-3
CCc1cc2c(SCC(=O)N3CCCC3=O)ncnc2s1,-12,-2,1,4,-2,-3
O=C(NC(=S)NNC(=O)c1ccccc1O)c1cccs1,6,27,0,4,4,-3
COc1ccccc1NC(=O)C(C)N1C(=O)C2CCCCC2C1=O (stereo not given),12,-1,0,-17,9,1
Cc1ccc2nc(N/N=C/c3ccccc3F)nc(-c3ccccc3)c2c1,-22,3,3,-22,51*,13
Clc1ccc2[nH]cc(-c3nnnn3-c3ccc4ccccc4c3)c2c1,30,8,11,57*,54,49*
Cc1nccc(-c2cccc(N/N=C(\C#N)C(=O)c3ccccc3)c2)n1,-15,3,2,7,69,-21
COc1ccc(/C=C/C(=O)NC(=S)Nc2cc([N+](=O)[O-])ccc2O)cc1OC,-6,8,0,-19,60*,14
O=C(O)c1ccc(Nc2ccc3nonc3c2[N+](=O)[O-])cc1,9,5,1,-7,57*,-2
COCCNC(=O)/C(C#N)=C/c1c(N2CCN(C)CC2)nc2ccccn2c1=O,-34,2,0,-2,34,-4
Cc1oc2c(c1C(=O)NCc1cccnc1)C(=O)c1ccccc1C2=O,-32,.,6,-8,46*,.
CCOC(=O)C1=CC[C@@H](c2ccccc2)C(C#N)(C#N)[C@H]1/C=C/c1ccccc1,.,0,.,.,.,41
Cn1ccnc1SCC(=O)c1cccc(C(F)(F)F)c1,-6,-1,-1,-1,6,-9
O=[N+]([O-])c1nccn1CC(O)CCN1CCOCC1 (stereo not given),.,1,.,.,.,-17
O=C(N/N=C/c1cccs1)c1cc(-c2ccc(Cl)s2)[nH]n1,9,5,-2,-4,59*,11
COc1ccc2oc(C(=O)OCC(=O)N3CC(C)CC(C)C3)c(C)c2c1 (stereo not given),-15,3,0,-25,22,16
COC(=O)[C@]12C[C@H](CC(=O)N3CCN(C(=O)c4ccco4)CC3)C(=O)N(Cc3ccc4c(c3)OCO4)C1=C[C@H](C(C)(C)C)O[C@@H]2C,.,2,.,.,.,-17
O=C(O)c1ccc(NC(=O)c2cn(-c3ccccc3)nc2-c2cccc(Cl)c2)cc1,10,6,1,11,30,52*
CCS(=O)(=O)c1ncc(Cl)c(C(=O)Nc2ccc(S(=O)(=O)N3CCCC(C)C3)cc2)n1 (stereo not given),41*,4,10,47*,31,32
NC(=O)c1ccsc1NC(=O)C1CCN(S(=O)(=O)c2cccs2)CC1,-13,14,0,-12,0,39
COc1ccccc1CN(C)C(=O)c1ccccc1Sc1ccccc1C#N,1,3,1,27,60,29
CC1(C)c2[nH]c3ccccc3c2C[C@@H]2C(=O)N(Cc3ccccc3Cl)C(=O)N21,-10,13,9,-15,10,49*
Cc1ccc(S(=O)(=O)NCc2ccc3c(c2)OCO3)cc1C,-10,-2,0,1,34,10

# Screens (PubChem)
